Source: PubChem (Broad Institute)
SIRT5 block: inhibitors of human sirtuin-5 desuccinylase; Q9NXA8; Purified SirT5, succinyl-peptide AMC, trypsin-coupled fluorescence; inhibition, % at 15 µM; hit rate 1.1% among 330,000; AID 652115; in the data active means inhibition above about 15%; inconclusive means no clear call, values can overlap the other calls
Target sequence (Q9NXA8 whole entry, looked up): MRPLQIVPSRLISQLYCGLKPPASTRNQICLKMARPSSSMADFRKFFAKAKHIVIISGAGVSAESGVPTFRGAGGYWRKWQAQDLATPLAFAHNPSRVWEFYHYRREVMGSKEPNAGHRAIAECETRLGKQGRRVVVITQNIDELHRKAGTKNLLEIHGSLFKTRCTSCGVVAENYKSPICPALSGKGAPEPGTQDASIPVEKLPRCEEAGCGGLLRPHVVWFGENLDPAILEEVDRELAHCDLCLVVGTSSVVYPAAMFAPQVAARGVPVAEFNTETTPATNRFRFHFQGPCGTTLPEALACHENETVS
XiGFP reactiv: X-chromosome reactivation activator | XiGFP mouse fibroblasts, % GFP-positive cells imaging, 3 d; cells co-treated with 5-aza-dC sensitizer; scaled so ellipticine positive control = 100% | activation, % at 7.58 µM | hit rate 0.055% among 360,000;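 active means mean normalized replicate activation at least 10% and every replicate at or above 10%; inconclusive means only one of the two criteria met; inactive means mean below 10% and not all replicates reach 10%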;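 further: 0% = median of on-plate neutral control wells and 100% = ellipticine 6 µM median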
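material = 68-5-11 XiGFP fibroblast line | medium = DMEM plus 5-aza-dC sensitizer | schedule = 3 days compound exposure | benchmarks = positive control ellipticine, 6 µM final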
DENV2 CPE: DENV2-induced cell death inhibition; DENV2-infected cells, cytopathic effect rescue, plate reader; CPE inhibition, % at 9.99 µM; hit rate 1.7% among 350,000; in the data active means CPE inhibition above about 20%, passing the limit was not always enough; inconclusive means no clear call, values can overlap the other calls; tested in BHK-21 cells;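 further: 0% = median of neutral control wells and 100% = median of positive control wells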
FN deposit inh: fibronectin deposition inhibition. AH1F fibroblasts, Alexa488-fibronectin deposition fluorescence, overnight. inhibition, % at 12.6 µM. hit rate 0.086% among 350,000. AID 743247;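 active means mean inhibition across replicates of 30% or more, regardless of how many single replicates reach that level; inconclusive means mean under 30% yet at least half of replicates reach 30%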;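 further: positive control wells lacked labelled fibronectin entirely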
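Test system: AH1F fibroblast monolayer depositing Alexa488-labelled fibronectin into matrix. Input: 10000 cells per well. Technique: fluorescence, ex 485 nm, em 525 nm. Buffer or medium: DMEM plus 2% serum, read in PBS. Timing: 1 h cell adhesion before compound, then overnight fibronectin incubation. Compound: single dose, pinned. Read-out basis: inhibition from reduced deposited-fibronectin fluorescence.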
FGF22 binding: shifts melting point of recombinant human FGF22 | recombinant FGF22 thermal shift, SYPRO orange fluorescence; percent of sucrose octasulfate shift, DMSO zero | activity (Tm shift, normalised), % at 9.99 µM | Q9HCT0 | AID 651658 | hit rate 1.5% among 340,000;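 active means mean Tm shift, scaled 0 neutral to 100 positive control, at about 1.3% or above, every replicate too, limit read from the data; inconclusive means no clear call, values can overlap the other calls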
Target sequence (Q9HCT0 whole entry, looked up): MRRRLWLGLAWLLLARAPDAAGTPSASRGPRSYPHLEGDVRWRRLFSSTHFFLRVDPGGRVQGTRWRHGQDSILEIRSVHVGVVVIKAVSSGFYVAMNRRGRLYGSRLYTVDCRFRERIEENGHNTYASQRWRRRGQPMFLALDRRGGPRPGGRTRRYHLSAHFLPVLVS
ARNT-TACC3 inh: disruptors of human ARNT/TACC3 interaction. Q9Y6A5. AlphaScreen His-ARNT PAS-B/GST-TACC3 binding, luminescence; TACC3 fragment carries E629A point mutation. inhibition, % at 9.99 µM. hit rate 0.66% among 390,000. AID 623870;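 active means mean inhibition of replicates at least 50% and at least half of replicates each reaching 50%; inconclusive means half or more replicates reach 50% but mean below 50%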;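 further: 0% = complete ARNT plus TACC3 wells and 100% = ARNT alone without TACC3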
An asterisk follows results filed as active; ? = inconclusive; nt = no result given. In the library only some 3.8% were active in any assay of this set; here they are far more common.

SMILES	SIRT5 block	XiGFP reactiv	DENV2 CPE	FN deposit inh	FGF22 binding	ARNT-TACC3 inh
O=C(N/N=C/c1ccccc1F)c1ccccc1OCc1ccccc1	0	0	-1	8	-1	-3
C[C@@H]1CN([C@H](C)CO)C(=O)c2cc(C#CCN(C)C)cnc2O[C@H]1CN(C)S(C)(=O)=O	-1	-1	5	-3	0	-11
COc1ccc(NC(=O)Cn2nnc(C(=O)Nc3ccccc3C)c2N)cc1	1	0	nt	-35	44*	-9
C[C@@H]1CN([C@@H](C)CO)S(=O)(=O)c2ccc(C#C[C@@H](C)O)cc2O[C@H]1CN(C)CC1CCCC1	4	0	21*	6	0	-15
NNC(=O)c1cncn1-c1ccc(F)cc1	-10	0	nt	4	44*	3
CCNC(=O)C[C@H]1CC[C@H]2[C@@H](COC[C@H](O)CN2C(=O)Nc2cccc(OC)c2)O1	nt	0	-7	-9	0	-5
Cc1cc(CNC(=O)c2cc(COc3c(F)cccc3F)on2)nn1C	1	0	9	9	44*	3
C[C@@H]1CCCCO[C@H](CN(C)C(=O)C2CCCCC2)[C@@H](C)CN([C@@H](C)CO)C(=O)c2cc(NC(=O)Nc3ccc(F)cc3)ccc2O1	6	0	47*	nt	0	-4
Cc1ccc(S(=O)(=O)N(C)C[C@@H]2Oc3ccc(NS(C)(=O)=O)cc3CC(=O)N([C@@H](C)CO)C[C@H]2C)cc1	-1	0	-2	6	0	5
CC(CC(=O)N1CCN(c2ccc(C(F)(F)F)cn2)CC1)n1ccnc1 (centres undefined)	-10	0	12	-4	43*	-4
CC(C)(Sc1ccc(CCN(CCCCC2CCCCC2)C(=O)NC2CCCCC2)cc1)C(=O)O	26*	0	2	-9	0	-1
CCC(=O)Nc1ccc2c(c1)OC[C@@H](C)N(Cc1nccs1)C[C@@H](C)[C@H](OC)CN(C)C2=O	nt	0	nt	0	nt	nt
COc1ccc(S(=O)(=O)N(C)C[C@H]2OCCCC[C@H](C)Oc3ccc(NS(=O)(=O)c4ccc(C)cc4)cc3C(=O)N([C@H](C)CO)C[C@@H]2C)cc1	23*	0	-6	nt	0	9
Cc1noc(C)c1NC(=O)Nc1ccc2c(c1)C(=O)N([C@@H](C)CO)C[C@@H](C)[C@H](CN(C)Cc1ccccc1)OCCCC[C@H](C)O2	-5	0	5	2	nt	6
O=C(c1ccccc1)N1CC2(C1)[C@@H](c1ccccc1)[C@@H](CO)N2Cc1cccnc1	nt	0	nt	nt	nt	nt
CCCc1cn([C@H]2C[C@@H]3O[C@H](CO)CC[C@@H]3O[C@@H]2CCc2ccc(-c3ccc(OC)cc3)cc2)nn1	0	nt	3	nt	-1	nt
C=CCSc1ncc(C(=O)OCC)c(N)n1	0	0	1	3	43*	36
CC(C)[C@H](CN(N=O)[C@@H](Cc1ccccc1)CN(C)N=O)N(CCc1ccccc1)N=O	-12	0	-2	-2	0	-9
COc1ccc(-c2ccc([C@@H]3[C@@H](CO)N4CCCCN(CC5CCOCC5)C[C@H]34)cc2)cc1	-2	0	48*	nt	0	13
CC(C)[C@H](NC(=O)[C@H](CCCN=C(N)N)NC(=O)NC(Cc1ccccc1)C(=O)O)C(=O)NC(C=O)CCCN=C(N)N (some centres undefined)	46*	0	8	-4	0	-5
CCc1nc(SCc2ccc(Cl)cc2)n[nH]1	1	0	1	2	0	nt
CN(C(=O)c1ccc(NC(=O)Cc2ccc(NC(=O)C3CCN(C(=O)C4CCC4)CC3)cc2)cc1)C1CC1	nt	0	-7	-10	0	-1
C[C@@H]1CCCCO[C@H](CN(C)C(=O)c2ccccc2)[C@H](C)CN([C@H](C)CO)C(=O)c2cc(NS(C)(=O)=O)ccc2O1	nt	-1	nt	nt	nt	nt
CCc1c(C)nc(N2CCN(c3ccc(F)cc3)CC2)[nH]c1=O	0	0	-1	7	0	0
C[C@H](CO)N1C[C@H](C)[C@@H](CN(C)C(=O)c2ccc(F)cc2)Oc2ncc(-c3ccc(F)cc3)cc2C1=O	1	-1	48*	5	0	0
CCCCCCCCN1C(=O)[C@H](CC(=O)NCCCN2CCCC2=O)C[C@@]2(C(=O)OC)CC(C)(C)CC=C12	19*	0	-2	7	0	nt
COc1ccc(C2(C)CC(C)(C)Nc3ccccc32)cc1 (centres undefined)	-5	0	26*	-5	0	17
C[C@@H]1CN([C@H](C)CO)C(=O)c2cc(C#Cc3ccccn3)cnc2O[C@H]1CN(C)C(=O)c1cnccn1	1	-1	-9	nt	0	5
C[C@H]1CN([C@@H](C)CO)C(=O)c2cccc(NC(=O)Nc3cccc4ccccc34)c2O[C@H]1CN(C)C(=O)Nc1cccc2ccccc12	2	0	0	nt	0	-1
